Activity calls are given as the source filed them.
Columns and labels:
Assay type in all cases: functional, cell-based
MCF7 [1] = assay: Cytotoxicity against human MCF7 cells incubated for 1 week by CellTiter 96 Aqueous One Solution based assay; settings: time 1.0 weeks
Summary of the method: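 Cells (2 × 10^3/well, DMEM + 10% FBS, 37 °C, 5% CO2) treated with a concentration gradient of peptide for 1 week. MTS reagent added for 1 h, absorbance read at 490 nm, EC50 derived.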

MCF7 [2] = assay: Inhibition of colony formation in human MCF7 cells at 10 uM incubated for 2 weeks by crystal violet staining based assay
Summary of the method: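 Cells are seeded at 1 × 10^3/well and treated with peptide (10 μM) for 2 weeks, alone or with JQ1 5 μM, iJMJD6 10 μM, ICI 2.5 μM, or tamoxifen 3 μM (tamoxifen-resistant lines). Colonies are stained with crystal violet, dissolved in 10% acetic acid, and read at 590 nm. Three biological repeats.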

MCF7 [3] = assay: Inhibition of cell migration in human MCF7 cells at 10 uM incubated for 24 hrs by inverted microscopic assay
Summary of the method: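 Cells are seeded at 5 × 10^5/well and scratched at 80–90% confluence. They are kept in serum-free medium with peptide (10 μM); partner agents are JQ1 5 μM, iJMJD6 10 μM, or ICI 2.5 μM. Wound area is imaged by inverted microscope at 0 and 12 or 24 h. Wound closure % = (A0−A1)/A0 × 100. Three biological repeats.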

C[C@]12CC[C@@H]3c4ccc(O)cc4C[C@@H](CCCCCCCCC[S+]([O-])CCCC(F)(F)C(F)(F)F)[C@H]3[C@@H]1CC[C@@H]2O (stereo partly drawn)
active: Activity (MCF7 [1]) | inhibition (MCF7 [2]) | inhibition (MCF7 [3])

Reference: ChEMBL document CHEMBL5543129, “Peptide Inhibitor Targeting the Extraterminal Domain in BRD4 Potently Suppresses Breast Cancer Both In Vitro and In Vivo” (J Med Chem, 2024)
